Assay outcomes (PubChem BioAssay)
Sampled rows, rich in hits. Any-hit rate of the full collection: about 2.2%.
Myeloid diff MLP = myeloid differentiation induction. ER-HoxA9 myeloid progenitors, lysozyme-GFP differentiation, flow cytometry. calls only at 10 µM. 1% of 360,000 active;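 active = normalized GFP-positive differentiation at or above the plate's own cutoff, the solvent-only control mean plus 3 SD; inconclusive = no clear call, values can overlap the other calls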;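 also: cells exposed to compound for four days before flow analysis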
HNF4A DNA FP = change in binding of human HNF4 alpha to DNA; activity change, % at 10 µM; 0.3% of 360,000 active; P41235; HNF4a-FITC DNA binding, fluorescence polarization, 1 h; in the data active = activity change above about 30%, passing the limit was not always enough
Target sequence (P41235 whole entry, looked up): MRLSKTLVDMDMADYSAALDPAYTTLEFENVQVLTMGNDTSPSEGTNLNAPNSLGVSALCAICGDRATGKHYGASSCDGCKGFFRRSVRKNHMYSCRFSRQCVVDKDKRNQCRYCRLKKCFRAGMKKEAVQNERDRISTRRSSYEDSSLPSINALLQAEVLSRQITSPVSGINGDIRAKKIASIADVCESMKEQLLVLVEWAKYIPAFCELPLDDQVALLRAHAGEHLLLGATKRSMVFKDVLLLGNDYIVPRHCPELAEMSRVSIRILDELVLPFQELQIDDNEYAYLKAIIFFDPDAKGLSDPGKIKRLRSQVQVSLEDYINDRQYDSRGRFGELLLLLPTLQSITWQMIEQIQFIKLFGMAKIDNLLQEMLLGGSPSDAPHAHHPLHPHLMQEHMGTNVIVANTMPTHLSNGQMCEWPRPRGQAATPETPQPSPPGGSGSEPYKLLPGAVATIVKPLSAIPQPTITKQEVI
CSN deneddyl inh = blocks human CSN-mediated cullin deneddylation | Purified CSN, SCF-Nedd8-OG deneddylation, fluorescence polarization | 0.38% of 360,000 active | inhibition, % at 12.5 µM | Q92905;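 active = pattern-corrected inhibition above about 35%, with an unprinted fluorescence ratio check between 0.5 and 1.5, limit read from the data, passing the limit was not always enough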;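 also: 0% = enzyme with substrate and 100% = substrate without enzyme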
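Detection – fluorescence polarization · System – HEK293T-derived human Csn5 enzyme · Controls – substrate-only high control, full reaction low control · Timing – 90 min, room temperature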
Exocytosis inh = lytic granule exocytosis inhibition | inhibition, % at 10 µM | TALL-104 LAMP-1 surface exposure, flow cytometry; cells stimulated with thapsigargin and PMA | 0.66% of 360,000 active | AID 651702;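 active = inhibition above about 55%, limit read from the data; inconclusive = no clear call, values can overlap the other calls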
Granule exo CP1 = lytic granule exocytosis inhibition. shares compounds with Exocytosis inh. TALL-104 cells, LAMP-1 externalization, flow cytometry; stimulated with PMA plus thapsigargin. inhibition, % at 10 µM. 11% of 1,500 active. AID 651954; in the data active = inhibition above about 60%;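 also: 0% = stimulated vehicle wells and 100% = unstimulated wells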
Active calls of the source: *; i = inactive; ? = inconclusive; / = no result given; + = active, no number.

SMILES	Myeloid diff MLP	HNF4A DNA FP	CSN deneddyl inh	Exocytosis inh	Granule exo CP1
COc1ccc(NC(=O)c2cc([N+](=O)[O-])ccc2N2CCCCC2)cc1	i	31*	2	68*	-13
O=C(CCCc1nc(-c2ccc(Cl)cc2)no1)NC1CCCC1	i	-2	-2	57*	-13
Cc1ccc(S(=O)(=O)n2ccc3c(OCCOCCNCc4ccc(F)cc4)cccc32)cc1	i	-12	4	75*	69*
CCNC(=O)/C(C#N)=C/c1c(N2CCCCCC2)nc2ccccn2c1=O	i	0	11	-3	/
COc1ccc(-n2cnc3cc(NC(=O)c4ccco4)ccc32)cc1	?	-1	3	2	/
COCCCNC(=S)N1CCN(c2nc(C)nc3sc4c(c23)CCCC4)CC1	i	1	-8	66*	-3
CCc1nccn1C(=O)c1cnn2c(C(F)F)cc(-c3ccc(C)cc3)nc12	i	-1	2	89*	37
Cc1ccc(/C=C/c2nc3ccccc3s2)s1	i	8	4	-2	/
COc1cc2c(C#N)c(N3CCN(C)CC3)nc(N)c2c(N)n1	i	-1	0	6	/
OCCOc1ccc(CN2CCCC(N3CCN(c4ccc(F)cc4)CC3)C2)cc1 (centres undefined)	i	1	4	2	/
CCOc1ccc(N(CC(=O)N2CCOCC2)S(=O)(=O)c2ccc(SC)cc2)cc1	i	-2	5	13	/
C[C@H](CO)N1C[C@H](C)[C@@H](CN(C)C(=O)NC2CCCCC2)Oc2c(NC(=O)C3CC3)cccc2C1=O	i	1	-6	36	/
C=C(C)c1cc2c(ccc3ccc(=O)oc32)o1	i	0	-2	-6	/
COc1ccc(/C=N/NC(=O)c2cccc(NC(C)=O)c2)c(OC)c1	i	3	-11	2	/
CN(c1ccccc1)S(=O)(=O)c1cccc(NC(=O)c2ccc3ncsc3c2)c1	i	-4	5	67*	8
CC(C)(C)C(=O)NCC12C=CC(O1)C1C(=O)N(c3ccccc3)C(=O)C12 (centres undefined)	i	-2	1	64*	1
CC(C)c1ccc(NC(=O)[C@H](NC(=O)[C@@H]2Cc3ccccc3CN2)c2ccccc2)cc1	i	1	0	59*	-10
CCCn1c2ccccc2c2cnn(CC(=O)NC3CCCC(C)C3C)c(=O)c21 (centres undefined)	i	-3	5	14	/
Cc1cccc(NC(=O)CSCC(=O)N2CCN(Cc3ccc4c(c3)OCO4)CC2)c1	i	9	1	-12	/
COCCn1c(C)cc(C(=O)CN2C(=O)C(=O)N(CCC3=CCCCC3)C2=O)c1C	i	0	5	-1	/
O=C(C1=C[C@@H](c2coc3ccccc3c2=O)C[C@@H](OCCCCO)O1)N1CCOCC1	i	-6	-2	66*	-14
COc1ccc(N(C)S(=O)(=O)c2cccc(C(=O)Nc3ccc4c(c3)OCCO4)c2)cc1	i	-4	-5	90*	-3
Cc1oc(=O)c(NC(=O)c2ccc(Cl)cc2)cc1C(=O)c1ccccc1	i	2	-1	103*	-9
CN(C)S(=O)(=O)c1cccc(NC(=O)c2ccc(COc3ccccc3)cc2)c1	i	3	2	58*	10
Cc1cc(Br)cn2c(Cc3cccc(Cl)c3)c(-c3ccco3)nc12	i	9	27	56*	22
SMILES	Myeloid diff MLP	HNF4A DNA FP	CSN deneddyl inh	Exocytosis inh	Granule exo CP1
Cc1nc(N2CCN(c3ccccn3)CC2)c2c(C)c(C(=O)N3CCN(c4ccccc4F)CC3)sc2n1	i	2	5	56*	-11
COC(=O)CC1(C(=O)OC)Oc2ccccc2C(=O)N1c1ccc(F)cc1F (centres undefined)	i	0	-2	-2	/
CC(C)N(Cc1ccccc1)S(=O)(=O)c1ccc(F)cc1	i	3	-6	64*	-14
Cc1oc(-c2ccc(Cl)cc2)nc1CN1CCC(C(=O)N2CCN(Cc3ccccc3)CC2)CC1	?	1	-4	10	/
CN(CC1CCN(CCc2cccc(C(F)(F)F)c2)CC1)C(=O)c1ccccc1	i	3	7	56*	-12
Cn1c(=O)c(N)c2c3c(c(Br)ccc31)C(=O)c1ccccc1-2	i	-105	-79	86*	68*
OC(CNCCC(c1ccccc1)c1ccccc1)COc1ccccc1 (centres undefined)	i	4	5	74*	-4
Cc1cc(N2CCN(c3nc(-c4ccc([N+](=O)[O-])cc4)cs3)CC2)c2ccccc2n1	i	2	0	66*	79*
CCc1ccc(NC(=O)NCC2CCN(Cc3cccc(Cl)c3)CC2)cc1	i	-3	3	61*	-4
CC1(C)CC[C@]2(C(=O)O)CC[C@]3(C)C(=CC[C@@H]4[C@@]5(C)CC[C@H](O)C(C)(C)[C@@H]5CC[C@]43C)[C@@H]2C1	i	0	-1	21	/
Cc1ccccc1N1C(=O)CC(Sc2nnc(-c3ccccc3)o2)C1=O (centres undefined)	i	-1	-4	88*	54
OC(CN1CCN(c2ccccc2)CC1)Cn1c2ccccc2c2ccccc21 (centres undefined)	i	3	-6	1	/
C[C@@H]1O[C@@H](O[C@H]2[C@H](O[C@H]3C[C@]4(C)C(C[C@@H](O)C5C([C@]6(C)CC[C@@H](C(C)(C)O)O6)CC[C@]54C)[C@@]4(C)CC[C@H](O)C(C)(C)C34)O[C@H](CO)[C@@H](O)[C@@H]2O)[C@H](O)[C@H](O)[C@H]1O (some centres undefined)	i	4	2	4	/
CC(C)c1nc(SCC(=O)c2c[nH]c3ccccc23)n[nH]1	i	6	0	-4	/
CCN1CCN(CCNC(=O)c2ccc(/C=C3/Sc4ccccc4N(Cc4ccccc4C)C3=O)cc2)CC1	+	2	-2	66*	29
Cc1ccc(C(=O)OCC(=O)N(C)c2c(N)n(Cc3ccccc3)c(=O)[nH]c2=O)s1	i	2	1	1	/
c1ccc(-c2cc3nc(NCC4CC4)nc(NCC4CCCCC4)c3s2)cc1	i	4	0	57*	32
C[C@@H]1CN([C@H](C)CO)C(=O)c2c(c3ccccc3n2C)-c2ccccc2CO[C@H]1CN(C)Cc1ccc(Oc2ccccc2)cc1	/	2	2	56*	8
CCc1ccc2c(COC(=O)C3CSC4(C)CCC(=O)N34)cc(=O)oc2c1 (centres undefined)	i	1	1	0	/
CCOc1ccc(S(=O)(=O)NCc2ccc(C)cc2)c2cccnc12	i	1	-5	7	/
COc1ccc2oc(=O)cc(CN(C)Cc3ccccc3)c2c1	i	3	-4	72*	0
CCN1C(=O)c2cccc3c(S(=O)(=O)N4CCCC4C(=O)O)ccc1c23 (centres undefined)	i	2	-5	60*	-13
COc1ccc(C(O)P(=O)(OCCC(C)C)c2ccc(N(C)C)cc2)cc1OC (centres undefined)	i	0	3	-13	/
COc1ccc(Cl)c(-c2cc(C(=O)NCc3ccc(C(F)(F)F)cc3)[nH]n2)c1	i	-3	2	97*	64*
CN1C(=O)C(O)(CC(=O)c2ccccc2O)c2cc(Br)ccc21 (centres undefined)	?	-1	-1	-6	/
CC(C)CCNC(=O)C1CC2Cn3c(nc4cc(Cl)c(Cl)cc43)C2N1C (centres undefined)	i	1	2	62*	-12
COc1ccc2nc(N/C(N)=N/C(=S)Nc3ccccc3)nc(C)c2c1	i	3	-2	-7	/
